Series [1] is described as follows: Dissociation constant, pKa of the compound by potentiometric analysis. Format: physicochemical.
For series [2], the target named is T1, Dihydroorotate dehydrogenase (Plasmodium falciparum, UniProt Q54A96).
T1 sequence (Q54A96 whole entry): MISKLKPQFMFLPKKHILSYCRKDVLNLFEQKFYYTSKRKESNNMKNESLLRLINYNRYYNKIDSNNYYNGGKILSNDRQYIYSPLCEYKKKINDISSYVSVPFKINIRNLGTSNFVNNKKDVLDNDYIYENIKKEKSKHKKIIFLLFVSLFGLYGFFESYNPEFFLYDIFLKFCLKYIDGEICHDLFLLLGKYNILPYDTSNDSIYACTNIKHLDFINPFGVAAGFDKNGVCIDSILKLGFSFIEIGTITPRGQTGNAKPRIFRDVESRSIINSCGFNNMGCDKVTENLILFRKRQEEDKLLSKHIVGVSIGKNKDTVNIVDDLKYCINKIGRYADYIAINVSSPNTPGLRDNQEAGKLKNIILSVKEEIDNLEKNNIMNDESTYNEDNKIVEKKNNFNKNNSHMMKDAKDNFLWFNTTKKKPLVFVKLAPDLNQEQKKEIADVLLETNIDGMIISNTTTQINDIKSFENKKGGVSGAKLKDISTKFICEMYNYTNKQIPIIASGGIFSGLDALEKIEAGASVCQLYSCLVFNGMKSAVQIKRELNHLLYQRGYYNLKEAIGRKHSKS
As to the kind of experiment: Inhibition of Plasmodium falciparum recombinant N-terminal His6-tagged DHODH (159-569 residues) expressed in Escherichia coli BL21(DE3) using DHO as substrate measured every min for 5 mins by DCPI dye-based photometric analysis. Summed up:
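N-terminally truncated recombinant enzyme, His-tag IMAC then size exclusion purified, in 50 mM Tris/HCl pH 7.8, 150 mM KCl, 0.1% Triton X-100 with 60 μM DCIP and 20 μM decylubiquinone. Started with 200 μM DHO; initial rate from DCIP absorbance at 600 nm over the first 5 min. IC50 is mean ± SE of three experiments.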

Series [3] deals with Dihydroorotate dehydrogenase (quinone), mitochondrial (Homo sapiens, UniProt Q02127). As to the kind of experiment: Inhibition of human recombinant N-terminal GST-tagged DHODH (31 to 395 residues) expressed in Escherichia coli BL21(DE3) using DHO as substrate preincubated for 5 mins followed by substrate addition and measured for 5 mins by DCPI dye-based assay. Summed up:
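GST-fused enzyme from E. coli, glutathione-affinity purified. Pre-incubated 5 min at 37°C in Tris buffer pH 8.0 with 100 μM coenzyme Q10, 50 μM DCIP and compounds (0.1% DMSO final). Started with 500 μM DHO; DCIP reduction followed at 650 nm over the first 5 min. IC50 is mean ± SE of three experiments.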

Series [4] is described as follows: Selectivity ratio of IC50 for human recombinant DHODH to IC50 for Plasmodium falciparum recombinant DHODH.
A short description of series [5]: Cytotoxicity against African green monkey COS7 cells after 48 hrs by MTT assay. Format: cell-based. Particulars: chlorocebus aethiops, COS-7 cells. Summed up: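 COS-7 cells in DMEM with 10% heat-inactivated FBS and gentamicin, 37°C, 5% CO2. Seeded at 10⁴ cells/well and left 16 h to adhere. Compounds added at several concentrations for 48 h. MTT added for 4 h, formazan dissolved in acidified Triton/isopropanol, OD read at 570 nm. CC50 from viability relative to control, given with 95% confidence interval of the fit.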
(Tetrazolium dyes change colour on reduction, which living cells bring about.)

Another series concerns Plasmodium falciparum. As to the kind of experiment: Anti-plasmodial activity against synchronized ring stage Plasmodium falciparum 3D7 infected in human erythrocytes assessed as reduction in parasitemia after 48 hrs by Sybr Green I dye-based flow cytometric analysis. The format is functional, organism-based. Conditions: 3D7, 48 h. Summed up: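 Parasites kept in O+ human erythrocytes in RPMI 1640 with HEPES pH 7.3, glutamine, glucose, gentamicin, 0.5mM hypoxanthine and 10% human serum, 4% hematocrit, 37°C in 1% O2/5% CO2. Sorbitol-synchronized rings; 1:2 serial dilutions from 300µM at 2% hematocrit, 1-2% parasitemia, 48h. SybrGreen I flow cytometry; triplicate points fitted to log[I] vs response for EC50.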
Background: Flow cytometry measures light scatter and fluorescence of single cells or particles in a stream.

Where only a bound is given, the exact number is not on record here.

Chain of Dihydroorotate dehydrogenase (quinone), mitochondrial (Q02127 whole entry, the tested form may be a part): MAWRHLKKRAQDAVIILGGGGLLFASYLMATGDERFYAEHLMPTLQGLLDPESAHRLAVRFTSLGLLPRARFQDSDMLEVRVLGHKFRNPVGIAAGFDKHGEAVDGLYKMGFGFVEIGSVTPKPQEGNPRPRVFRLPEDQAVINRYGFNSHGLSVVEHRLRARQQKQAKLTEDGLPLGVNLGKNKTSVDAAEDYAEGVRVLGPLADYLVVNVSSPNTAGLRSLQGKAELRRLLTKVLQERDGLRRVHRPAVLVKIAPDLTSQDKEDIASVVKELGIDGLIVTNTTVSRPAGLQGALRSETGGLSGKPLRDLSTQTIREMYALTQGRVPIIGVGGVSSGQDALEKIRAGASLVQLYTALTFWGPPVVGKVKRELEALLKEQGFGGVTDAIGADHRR

As a reminder, the pKa is the pH at which an ionisable group is half protonated. In general, IC50 refers to the concentration that gives 50% inhibition. In series [1], `Cn1cc(C(=O)NCC(c2ccccc2)c2ccccc2)c(O)n1` returned a pKa of 6.42. Also, in series [2], the IC50 was more than 250 µM.

Regarding `Cn1nc(O)c(C(N)=O)c1COc1ccccc1`, the IC50 in series [2] was more than 250 µM.

As to `Cc1c(C(=O)NCC(c2ccccc2)c2ccccc2)c(O)nn1C`, in series [1], the pKa came to 6.54. The IC50 in series [2] was more than 250 µM.

For the compound `CCOc1nn(C)c(COc2ccccc2)c1C(=O)O`, the half-maximal inhibitory concentration (IC50) in series [2] is more than 250 µM.

In the case of `Cn1nc(O)c(C(=O)O)c1CSc1ccccc1`, the values for the IC50 in series [3] and in series [2] were more than 250 µM and 25 µM, respectively. Further, the Ratio IC50 in series [4] was more than 10.

Take `CN(Cc1c(C(=O)O)c(O)nn1C)c1ccccc1`: the IC50 was more than 250 µM in series [3] and 23 µM in series [2]. The Ratio IC50 in series [4] was more than 10.

As to `Cn1nc(OCC2CC2)c(C(=O)O)c1COc1ccccc1`, the IC50 in series [2] is more than 250 µM.

The term CC50 denotes the concentration that lowers cell viability or growth by half. For orientation: EC50 means the concentration needed to bring the measured effect to its halfway point. Turning to `Cn1nc(O)c(C(=O)O)c1COc1cccc(C(F)(F)F)c1`, the IC50 in series [3] is not below 200 µM; in series [2], 2.8 µM. In addition, the CC50 at 48 h in series [5] came to 167 µM. For the same compound, the EC50 in the series on Plasmodium falciparum turned out to be 40.7 µM.

Take `Cn1nc(O)c(C(=O)O)c1COc1ccc(C(F)(F)F)cc1`: the IC50 in series [3] was not below 200 µM; in series [2] it was 5.3 µM. This compound also yielded a CC50 at 48 h in series [5] of 152 µM. For the same compound, in the series with Plasmodium falciparum, the EC50 is 26.7 µM.

On to `O=C(NCC(c1ccccc1)c1ccccc1)c1nsnc1O`, for which the pKa in series [1] came out at 3.72. Further, the values for the IC50 in series [3] and in series [2] were more than 200 µM and 12 µM, respectively. The CC50 at 48 h in series [5] was determined as 190 µM. In the series on Plasmodium falciparum, the EC50 is 35.9 µM.

On to `O=C(NCc1ccccc1)c1nsnc1O`, for which the pKa in series [1] amounted to 3.69. Moreover, the IC50 was more than 200 µM in series [3] and 35 µM in series [2]. In addition, the Ratio IC50 in series [4] was more than 6.

For the compound `O=C(NCC(c1ccccc1)c1ccccc1)c1nonc1O`, the pKa in series [1] turned out to be 3.33. Also, the IC50 in series [3] was more than 200 µM; in series [2] it was 75 µM. Further, the Ratio IC50 in series [4] was more than 3.

`CCOC(=O)c1c(O)nn(C)c1COc1ccccc1`: in series [2], the IC50 is more than 250 µM.

Take `Cn1nc(O)c(C(=O)O)c1CNc1ccccc1`: the values for the IC50 in series [3] and in series [2] were more than 250 µM and 16 µM, respectively. For the same compound, the Ratio IC50 in series [4] was more than 16.

Consider `Cn1nc(OCc2ccccc2)c(C(=O)O)c1COc1ccccc1`, for which the IC50 in series [2] is more than 250 µM.

`Cn1nc(O)c(C(=O)O)c1COc1ccccc1`: the IC50 in series [3] is more than 250 µM; in series [2], 19 µM. Moreover, the Ratio IC50 in series [4] is more than 13.

Values taken from ChEMBL document CHEMBL4330080, “Hydroxyazole scaffold-based Plasmodium falciparum dihydroorotate dehydrogenase inhibitors: Synthesis, biological evaluation and X-ray structural studies” (Eur J Med Chem, 2019).
